{"source": "ChEMBL document CHEMBL1143826", "about": "“Treatment of Staphylococcus aureus biofilm infection by the quorum-sensing inhibitor RIP” (2007)", "type_in_all_cases": "functional", "conditions_in_all_cases": "route intraperitoneal", "key": {"Staphylococcus aureus [1]": {"tested_on": "Staphylococcus aureus", "test": "Antibacterial activity against methicillin-resistant Staphylococcus aureus ATCC 43300 in rat graft model assessed as biofilm reduction at 10 mg/kg, ip administered as seven dose, 3 days after graft implantation", "how_it_was_run": "(§1)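 Wistar rats (n = 15) with subcutaneous 1-cm2 collagen-sealed Dacron grafts challenged with MRSA. Treatment began 3 days after implantation, once the biofilm was established. RIP 10 mg/kg and/or teicoplanin 3 mg/kg given ip daily for 7 days. Grafts explanted on day 10 and counted as CFU/ml. Untreated controls explanted on days 3 and 10.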"}, "Staphylococcus aureus [2]": {"tested_on": "Staphylococcus aureus", "test": "Antibacterial activity against methicillin-resistant Staphylococcus aureus ATCC 43300 in rat graft model assessed as biofilm reduction at 3 mg/kg, ip administered as seven dose, 3 days after graft implantation", "how_it_was_run": "as §1"}, "Staphylococcus aureus [3]": {"tested_on": "Staphylococcus aureus", "test": "Antibacterial activity against Staphylococcus aureus SD in rat graft model assessed as biofilm reduction at 10 mg/kg, ip administered as single dose immediately after graft implantation", "how_it_was_run": "(§2)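 Wistar rats (n = 5) with 1-cm2 collagen-sealed Dacron grafts implanted subcutaneously. 2 × 10^7 exponentially growing bacteria inoculated onto the graft. RIP given intraperitoneally daily for 1, 4 or 7 days, starting immediately after implantation or 2 days later. Grafts explanted on day 10. Bacterial load expressed as CFU/ml; detection limit 10 CFU/ml. Untreated challenged controls.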"}, "Staphylococcus aureus [4]": {"tested_on": "Staphylococcus aureus", "test": "Antibacterial activity against Staphylococcus aureus SD in rat graft model assessed as biofilm reduction at 20 mg/kg, ip administered as single dose immediately after graft implantation", "how_it_was_run": "as §2"}, "Staphylococcus aureus [5]": {"tested_on": "Staphylococcus aureus", "test": "Antibacterial activity against Staphylococcus aureus SD in rat graft model assessed as biofilm reduction at 30 mg/kg, ip administered as single dose immediately after graft implantation", "how_it_was_run": "as §2"}, "Staphylococcus aureus [6]": {"tested_on": "Staphylococcus aureus", "test": "Antibacterial activity against Staphylococcus aureus SD in rat graft model assessed as biofilm reduction at 10 mg/kg, ip administered as single dose, 2 days after graft implantation", "how_it_was_run": "as §2"}, "Staphylococcus aureus [7]": {"tested_on": "Staphylococcus aureus", "test": "Antibacterial activity against Staphylococcus aureus SD in rat graft model assessed as biofilm reduction at 20 mg/kg, ip administered as single dose, 2 days after graft implantation", "how_it_was_run": "as §2"}, "Staphylococcus aureus [8]": {"tested_on": "Staphylococcus aureus", "test": "Antibacterial activity against Staphylococcus aureus SD in rat graft model assessed as biofilm reduction at 30 mg/kg, ip administered as single dose, 2 days after graft implantation", "how_it_was_run": "as §2"}, "Staphylococcus aureus [9]": {"tested_on": "Staphylococcus aureus", "test": "Antibacterial activity against Staphylococcus aureus SD in rat graft model assessed as biofilm reduction at 10 mg/kg, ip administered as four doses, 2 days after graft implantation", "how_it_was_run": "as §2"}, "Staphylococcus aureus [10]": {"tested_on": "Staphylococcus aureus", "test": "Antibacterial activity against Staphylococcus aureus SD in rat graft model assessed as biofilm reduction at 20 mg/kg, ip administered as four doses, 2 days after graft implantation", "how_it_was_run": "as §2"}, "Staphylococcus aureus [11]": {"tested_on": "Staphylococcus aureus", "test": "Antibacterial activity against Staphylococcus aureus SD in rat graft model assessed as biofilm reduction at 30 mg/kg, ip administered as four doses, 2 days after graft implantation", "how_it_was_run": "as §2"}, "Staphylococcus aureus [12]": {"tested_on": "Staphylococcus aureus", "test": "Antibacterial activity against Staphylococcus aureus SD in rat graft model assessed as biofilm reduction at 10 mg/kg, ip administered as seven doses, 2 days after graft implantation", "how_it_was_run": "as §2"}, "Staphylococcus aureus [13]": {"tested_on": "Staphylococcus aureus", "test": "Antibacterial activity against Staphylococcus aureus SD in rat graft model assessed as biofilm reduction at 20 mg/kg, ip administered as seven doses, 2 days after graft implantation", "how_it_was_run": "as §2"}, "Staphylococcus aureus [14]": {"tested_on": "Staphylococcus aureus", "test": "Antibacterial activity against Staphylococcus aureus SD in rat graft model assessed as biofilm reduction at 30 mg/kg, ip administered as seven doses, 2 days after graft implantation", "how_it_was_run": "as §2"}}}
{"substance": "H-YSPWTNF-NH2", "values": [{"measurement": "CFU/ml", "setting": "Staphylococcus aureus [1]", "result": 78000}, {"measurement": "CFU/ml", "setting": "Staphylococcus aureus [2]", "result": 36000}, {"measurement": "CFU/ml", "setting": "Staphylococcus aureus [3]", "result": 50000}, {"measurement": "CFU/ml", "setting": "Staphylococcus aureus [4]", "result": 9400}, {"measurement": "CFU/ml", "setting": "Staphylococcus aureus [5]", "result": 2300}, {"measurement": "CFU/ml", "setting": "Staphylococcus aureus [6]", "result": 8400000}, {"measurement": "CFU/ml", "setting": "Staphylococcus aureus [7]", "result": 3000000}, {"measurement": "CFU/ml", "setting": "Staphylococcus aureus [8]", "result": 760000}, {"measurement": "CFU/ml", "setting": "Staphylococcus aureus [9]", "result": 53000}, {"measurement": "CFU/ml", "setting": "Staphylococcus aureus [10]", "result": 6300}, {"measurement": "CFU/ml", "setting": "Staphylococcus aureus [11]", "result": 850}, {"measurement": "CFU/ml", "setting": "Staphylococcus aureus [12]", "result": 6700}, {"measurement": "CFU/ml", "setting": "Staphylococcus aureus [13]", "result": 410}, {"measurement": "CFU/ml", "setting": "Staphylococcus aureus [14]", "result": 290}]}
